System: Human immunodeficiency virus 2
Assay: Antiviral activity against HIV2 ROD infected in human MT4 cells assessed as protection against virus-induced cytopathic effect after 5 days by MTT assay
Format: functional, organism-based
Conditions: Human immunodeficiency virus 2, ISOLATE ROD, MT4, 120 h
Outline: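 MT-4 cells resuspended at 6 × 10⁵ cells/mL after centrifugation at 200 g for 5 min. HIV-2 (ROD) added at 100-300 CCID₅₀. Test compound given as serial five-fold dilutions, triplicate wells. Viability of infected cells measured spectrophotometrically by MTT after 5 days. EC₅₀ = concentration giving 50% protection against viral cytopathic effect.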

Q: With `Cc1cc(C)c(Oc2cc(Nc3ccc(C#N)cc3)[nH]c(=O)c2Br)c(C)c1` as the molecule, how does the EC50 read?
A: > 294 µM

Q: For `Cc1cc(C)c(Oc2cc(Nc3ccc(C#N)cc3)[nH]c(=O)c2Cl)c(C)c1`, which EC50 is on record?
A: > 329 µM

Q: For `Cc1cc(C#N)cc(C)c1Oc1cc(Nc2ccc(C#N)cc2)[nH]c(=O)c1I`, which EC50 is on record?
A: > 259 µM

Q: With `Cc1cc(C#N)cc(C)c1Oc1cc(Nc2ccc(C#N)cc2)[nH]c(=O)c1Br` as the molecule, how does the EC50 read?
A: > 287 µM

Q: With `Cc1cccc(C)c1Oc1cc(Nc2ccc(C#N)cc2)[nH]c(=O)c1I` as the molecule, how does the EC50 read?
A: > 28 µM

Q: Which EC50 does the source give for `Cc1cccc(C)c1Oc1cc(Nc2ccc(C#N)cc2)[nH]c(=O)c1Br` here?
A: > 63 µM

Q: Which EC50 does the source give for `Cc1cccc(C)c1Oc1cc(Nc2ccc(C#N)cc2)[nH]c(=O)c1Cl` here?
A: > 29 µM

System: not listed separately
Assay: Selectivity index, ratio of CC50 for human MT4 cells to EC50 for HIV2 ROD
Format: toxicity, cell-based
Conditions: read-out: Ratio CC50/EC50
Outline: (§1)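 Selectivity index is CC₅₀/EC₅₀. Both values come from the same MTT assay in MT-4 cells: mock-infected and virus-infected (100-300 CCID₅₀) wells were run in parallel and read at day 5.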

Q: For `Cc1cc(C)c(Oc2cc(Nc3ccc(C#N)cc3)[nH]c(=O)c2Br)c(C)c1`, which selectivity ratio is on record?
A: 1

Q: With `Cc1cc(C)c(Oc2cc(Nc3ccc(C#N)cc3)[nH]c(=O)c2Cl)c(C)c1` as the molecule, how does the selectivity ratio read?
A: 1

Q: For `Cc1cc(C#N)cc(C)c1Oc1cc(Nc2ccc(C#N)cc2)[nH]c(=O)c1I`, which selectivity ratio is on record?
A: 1

Q: With `Cc1cc(C#N)cc(C)c1Oc1cc(Nc2ccc(C#N)cc2)[nH]c(=O)c1Br` as the molecule, how does the selectivity ratio read?
A: 1

Q: With `Cc1cccc(C)c1Oc1cc(Nc2ccc(C#N)cc2)[nH]c(=O)c1I` as the molecule, how does the selectivity ratio read?
A: < 1

Q: With `Cc1cccc(C)c1Oc1cc(Nc2ccc(C#N)cc2)[nH]c(=O)c1Br` as the molecule, how does the selectivity ratio read?
A: < 1

Q: With `Cc1cccc(C)c1Oc1cc(Nc2ccc(C#N)cc2)[nH]c(=O)c1Cl` as the molecule, how does the selectivity ratio read?
A: < 1

System: not listed separately
Assay: Selectivity index, ratio of CC50 for human MT4 cells to EC50 for HIV1 RES056
Format: toxicity, cell-based
Conditions: read-out: Ratio CC50/EC50
Outline: as §1

Q: Which selectivity ratio does the source give for `Cc1cc(C)c(Oc2cc(Nc3ccc(C#N)cc3)[nH]c(=O)c2Br)c(C)c1` here?
A: 1

Q: For `Cc1cc(C)c(Oc2cc(Nc3ccc(C#N)cc3)[nH]c(=O)c2Cl)c(C)c1`, which selectivity ratio is on record?
A: 1

Q: For `Cc1cc(C#N)cc(C)c1Oc1cc(Nc2ccc(C#N)cc2)[nH]c(=O)c1I`, which selectivity ratio is on record?
A: 1

Q: Which selectivity ratio does the source give for `Cc1cc(C#N)cc(C)c1Oc1cc(Nc2ccc(C#N)cc2)[nH]c(=O)c1Br` here?
A: 1

Q: For `Cc1cccc(C)c1Oc1cc(Nc2ccc(C#N)cc2)[nH]c(=O)c1I`, which selectivity ratio is on record?
A: < 1

Q: With `Cc1cccc(C)c1Oc1cc(Nc2ccc(C#N)cc2)[nH]c(=O)c1Br` as the molecule, how does the selectivity ratio read?
A: < 1

Q: Which selectivity ratio does the source give for `Cc1cccc(C)c1Oc1cc(Nc2ccc(C#N)cc2)[nH]c(=O)c1Cl` here?
A: < 1

System: not listed separately
Assay: Cytotoxicity against human MT4 cells after 5 days by MTT assay
Format: cell-based
Conditions: not given
Outline: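 Exponentially growing MT-4 cells resuspended at 6 × 10⁵ cells/mL and exposed to serial five-fold compound dilutions in triplicate, mock-infected alongside infected wells. Viability read by MTT assay at day 5. CC₅₀ = concentration reducing mock-infected cell viability by 50%.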

Q: For `Cc1cc(C)c(Oc2cc(Nc3ccc(C#N)cc3)[nH]c(=O)c2Br)c(C)c1`, which CC50 at 120 h is on record?
A: > 294 µM

Q: Which CC50 at 120 h does the source give for `Cc1cc(C)c(Oc2cc(Nc3ccc(C#N)cc3)[nH]c(=O)c2Cl)c(C)c1` here?
A: > 329 µM

Q: With `Cc1cc(C#N)cc(C)c1Oc1cc(Nc2ccc(C#N)cc2)[nH]c(=O)c1I` as the molecule, how does the CC50 at 120 h read?
A: > 259 µM

Q: For `Cc1cc(C#N)cc(C)c1Oc1cc(Nc2ccc(C#N)cc2)[nH]c(=O)c1Br`, which CC50 at 120 h is on record?
A: > 287 µM

Q: With `Cc1cccc(C)c1Oc1cc(Nc2ccc(C#N)cc2)[nH]c(=O)c1I` as the molecule, how does the CC50 at 120 h read?
A: 28 µM

Q: Which CC50 at 120 h does the source give for `Cc1cccc(C)c1Oc1cc(Nc2ccc(C#N)cc2)[nH]c(=O)c1Br` here?
A: 63 µM

Q: With `Cc1cccc(C)c1Oc1cc(Nc2ccc(C#N)cc2)[nH]c(=O)c1Cl` as the molecule, how does the CC50 at 120 h read?
A: 29 µM

System: Human immunodeficiency virus 1
Assay: Antiviral activity against HIV1 3B harboring wild type reverse transcriptase infected in human MT4 cells assessed as protection against virus-induced cytopathic effect after 5 days by MTT assay
Format: functional, organism-based
Conditions: Human immunodeficiency virus 1, 3B, MT4, 120 h
Outline: (§2)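 MT-4 cells, growing exponentially, were spun and resuspended at 6 × 10⁵ cells/mL. They were infected at the start together with compound, given as serial five-fold dilutions in triplicate wells, with mock-infected wells run in parallel. Viability was read by MTT after 5 days. EC₅₀ is the concentration giving 50% protection against viral cytopathic effect.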

Q: Which EC50 does the source give for `Cc1cc(C)c(Oc2cc(Nc3ccc(C#N)cc3)[nH]c(=O)c2Br)c(C)c1` here?
A: 32000 nM

Q: Which EC50 does the source give for `Cc1cc(C)c(Oc2cc(Nc3ccc(C#N)cc3)[nH]c(=O)c2Cl)c(C)c1` here?
A: 9300 nM

Q: With `Cc1cc(C#N)cc(C)c1Oc1cc(Nc2ccc(C#N)cc2)[nH]c(=O)c1I` as the molecule, how does the EC50 read?
A: 2900 nM

Q: With `Cc1cc(C#N)cc(C)c1Oc1cc(Nc2ccc(C#N)cc2)[nH]c(=O)c1Br` as the molecule, how does the EC50 read?
A: 1200 nM

Q: Which EC50 does the source give for `Cc1cccc(C)c1Oc1cc(Nc2ccc(C#N)cc2)[nH]c(=O)c1I` here?
A: 1700 nM

Q: For `Cc1cccc(C)c1Oc1cc(Nc2ccc(C#N)cc2)[nH]c(=O)c1Br`, which EC50 is on record?
A: 3600 nM

Q: Which EC50 does the source give for `Cc1cccc(C)c1Oc1cc(Nc2ccc(C#N)cc2)[nH]c(=O)c1Cl` here?
A: 2400 nM

System: Human immunodeficiency virus 1
Assay: Antiviral activity against HIV1 RES056 harboring reverse transcriptase K103N/Y181C double mutant infected in human MT4 cells assessed as protection against virus-induced cytopathic effect after 5 days by MTT assay
Format: functional, organism-based
Conditions: Human immunodeficiency virus 1, RES056, MT4, 120 h
Outline: as §2

Q: Which EC50 does the source give for `Cc1cc(C)c(Oc2cc(Nc3ccc(C#N)cc3)[nH]c(=O)c2Br)c(C)c1` here?
A: > 294 µM

Q: Which EC50 does the source give for `Cc1cc(C)c(Oc2cc(Nc3ccc(C#N)cc3)[nH]c(=O)c2Cl)c(C)c1` here?
A: > 329 µM

Q: With `Cc1cc(C#N)cc(C)c1Oc1cc(Nc2ccc(C#N)cc2)[nH]c(=O)c1I` as the molecule, how does the EC50 read?
A: > 259 µM

Q: Which EC50 does the source give for `Cc1cc(C#N)cc(C)c1Oc1cc(Nc2ccc(C#N)cc2)[nH]c(=O)c1Br` here?
A: > 287 µM

Q: With `Cc1cccc(C)c1Oc1cc(Nc2ccc(C#N)cc2)[nH]c(=O)c1I` as the molecule, how does the EC50 read?
A: > 28 µM

Q: For `Cc1cccc(C)c1Oc1cc(Nc2ccc(C#N)cc2)[nH]c(=O)c1Br`, which EC50 is on record?
A: > 63 µM

Q: For `Cc1cccc(C)c1Oc1cc(Nc2ccc(C#N)cc2)[nH]c(=O)c1Cl`, which EC50 is on record?
A: > 29 µM

System: not listed separately
Assay: Selectivity index, ratio of CC50 for human MT4 cells to EC50 for HIV1 3B
Format: toxicity, cell-based
Conditions: read-out: Ratio CC50/EC50
Outline: as §1

Q: For `Cc1cc(C)c(Oc2cc(Nc3ccc(C#N)cc3)[nH]c(=O)c2Br)c(C)c1`, which selectivity ratio is on record?
A: > 9

Q: Which selectivity ratio does the source give for `Cc1cc(C)c(Oc2cc(Nc3ccc(C#N)cc3)[nH]c(=O)c2Cl)c(C)c1` here?
A: > 35

Q: Which selectivity ratio does the source give for `Cc1cc(C#N)cc(C)c1Oc1cc(Nc2ccc(C#N)cc2)[nH]c(=O)c1I` here?
A: > 89

Q: With `Cc1cc(C#N)cc(C)c1Oc1cc(Nc2ccc(C#N)cc2)[nH]c(=O)c1Br` as the molecule, how does the selectivity ratio read?
A: > 244

Q: For `Cc1cccc(C)c1Oc1cc(Nc2ccc(C#N)cc2)[nH]c(=O)c1I`, which selectivity ratio is on record?
A: 16

Q: For `Cc1cccc(C)c1Oc1cc(Nc2ccc(C#N)cc2)[nH]c(=O)c1Br`, which selectivity ratio is on record?
A: 17

Q: With `Cc1cccc(C)c1Oc1cc(Nc2ccc(C#N)cc2)[nH]c(=O)c1Cl` as the molecule, how does the selectivity ratio read?
A: 12

— ChEMBL document CHEMBL3120159, “Discovery of 2-pyridone derivatives as potent HIV-1 NNRTIs using molecular hybridization based on crystallographic overlays” (Bioorg Med Chem, 2014)
